# Published values pooled from the literature.
# EGFR del747-752/P753S: Epidermal growth factor receptor (EGFR, Homo sapiens, UniProt P00533, del747-752/P753S)
# EGFR L858R/T790M: Epidermal growth factor receptor (EGFR, Homo sapiens, UniProt P00533, L858R/T790M)
# EGFR: Epidermal growth factor receptor (EGFR, Homo sapiens, UniProt P00533)
# EGFR del746-750: Epidermal growth factor receptor (EGFR, Homo sapiens, UniProt P00533, del746-750)
target,assay,setting,quantity,result,SMILES
"Epidermal growth factor receptor (EGFR, Homo sapiens, UniProt P00533, G719C)",binding,1 µM,remaining binding,83%,N[C@@H]1CCN(c2nccc(-c3cnn4ncccc34)n2)C1
EGFR del747-752/P753S,"cell-free assay, competition with immobilised ligand",1 µM,remaining binding,79%,CCC(=O)N[C@H]1CC[C@@H](C(=O)N(C)c2ccc(-c3nc4ccccc4o3)cc2)C1
EGFR L858R/T790M,"enzyme activity, inhibitor",1 µM,inhibition,17%,COc1cc2ncnc(Nc3ccc(Oc4ccccc4)c(C)c3C)c2cc1OC
EGFR del747-752/P753S,"cell-free assay, competition with immobilised ligand",1 µM,remaining binding,85%,CNC(=O)Nc1ccc2c(c1)[C@@]1(CC2)OC(=O)N(CC(=O)N(Cc2ccc(F)cc2)[C@@H](C)C(F)(F)F)C1=O
EGFR,"binding, SPR",,kon,258000 M⁻¹ s⁻¹,CC(C)[C@@H]1NC(=O)[C@H](CCCNC(=N)N)NC(=O)[C@H](Cc2ccc(O)cc2)NC(=O)[C@H](C(C)C)NC(=O)[C@H](C(C)C)NC(=O)[C@H](CCCNC(=N)N)NC(=O)[C@H](CC(=O)O)NC(=O)[C@H](CC(=O)O)NC(=O)CCNC(=O)[C@H](Cc2ccc(O)cc2)NC(=O)[C@H](Cc2ccc(O)cc2)NC(=O)[C@H](Cc2ccccc2)NC(=O)[C@@H](Cc2ccc(O)cc2)NC(=O)CSC[C@@H](C(=O)NCC(N)=O)NC(=O)CCNC1=O
EGFR del746-750,"cell-free assay, competition with immobilised ligand",1 µM,remaining binding,92%,CC(=O)Nc1c(C(C)=O)c(=O)n(C)c2nc(-c3ccc(Cl)cc3Cl)c(-c3ccc(Cl)cc3)cc12
EGFR L858R/T790M,"enzyme activity, inhibitor",0.1 µM,inhibition,0%,COc1cc(-c2cc(-c3ccc(N4CCNCC4)cc3)cnc2N)cc(OC)c1OC
EGFR del746-750,"cell-free assay, competition with immobilised ligand",1 µM,remaining binding,100%,O=C(Nc1cnc(Oc2ccc(F)cc2)nc1)N1CCc2ncccc2[C@@H]1c1ccc(F)cc1
EGFR L858R/T790M,cell-free assay,10 µM,remaining signal,0%,Cc1ccc(NC(=O)c2ccc(C)c(C(F)(F)F)c2)cc1C#Cc1nn(C2CCC(O)CC2)c2ncnc(N)c12 (centres unmarked)
EGFR,cell-free assay,20 µM,remaining signal,13%,Nc1ncnc2occ(-c3ccc(NC(=O)Nc4cc(C(F)(F)F)ccc4F)cc3)c12
EGFR L858R/T790M,"binding, competition with immobilised ligand",1 µM,remaining binding,55%,O=C(NCCCN1CCOCC1)c1ccc(Nc2ncc(Cl)c(-c3ccc(Cl)s3)n2)cc1
EGFR,cell-free assay,0.5 µM,remaining signal,93.5%,O=C1Nc2ccc(Cl)cc2C1=Cc1cc(Cl)c(O)c(Cl)c1
"Epidermal growth factor receptor (EGFR, Homo sapiens, UniProt P00533, G719S)",binding,1 µM,remaining binding,100%,CN(C)c1nccc(-c2cnn3ncccc23)n1
EGFR,cell-free assay,23.5 nM,remaining signal,55%,Cc1ccc(C(=O)Nc2ccc(CN3CCN(C)CC3)c(C(F)(F)F)c2)cc1C#Cc1cnc2cccnn12
EGFR del746-750,"cell-free assay, competition with immobilised ligand",1 µM,remaining binding,100%,COc1cc(-c2cn(C3CCc4ccccc4N(CC(F)(F)F)C3=O)nn2)ccc1-n1ccc(C)n1 (centres unmarked)
EGFR L858R/T790M,binding,1 µM,remaining binding,76%,C[C@@H]1CCN(c2nccc(-c3cnn4ncccc34)n2)C1
EGFR L858R/T790M,"cell-free assay, competition with immobilised ligand",1 µM,remaining binding,76%,O=C1CCc2cc(Nc3cc(OC4CCOCC4)c([N+](=O)[O-])cc3Cl)ccc2N1
"Epidermal growth factor receptor (EGFR, Homo sapiens, UniProt P00533, T790M)",binding,1 µM,remaining binding,100%,Cc1cnn2ncc(-c3ccnc(N(C)C)n3)c2c1
EGFR L858R/T790M,"enzyme activity, inhibitor, ELISA",0.1 µM,inhibition,22.5%,CCC(=O)Nc1cc(Nc2nc(N3CCc4sccc4C3)c3cccnc3n2)c(OC)cc1N1CCC(N(C)C)CC1
EGFR,"enzyme activity, inhibitor, radiometric",1 µM,remaining activity,108%,Cc1cnc(NC2CCOCC2)nc1-n1cnc(C(=O)NC(CN)c2cc(F)cc(Cl)c2)c1 (centres unmarked)
